Experimental data taken from ChEMBL document CHEMBL1128343, “Synthesis, properties, and pharmacokinetic studies of N2-phenylguanine derivatives as inhibitors of herpes simplex virus thymidine kinases” (J Med Chem, 1995).

Key:
Mus musculus [1] = test: Plasma concentration at time-0 was measured in mice at 100 mg/kg after intraperitoneal administration with saline(pH=11.4) as vehicle; format: ADME, organism-based; set-up: dose 100 mg/kg, route intraperitoneal; conditions: in vivo, ip, pH 11.4, 100 mg/kg, read-out: Co
How it was run: (§1)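 Male CD-1 mice (~25 g) received 100 mg/kg ip as a solution in saline pH 11.4 or 90% DMSO. Plasma was collected at intervals after decapitation, diluted 10-fold and stored at −21 °C. Drug was measured by C8 reverse-phase HPLC with UV at 275 nm against spiked-plasma standards (0.11–56 µM). C0 and ke came from least-squares regression of the terminal log-linear phase; t1/2 = ln2/ke.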

[2] = Half life in mice plasma was determined at 100 mg/kg after intraperitoneal administration with saline(pH=11.4) as vehicle; format: ADME, organism-based; set-up: dose 100 mg/kg, route intraperitoneal; conditions: mouse, ip; how it was run: as §1
[3] = Half life in mice plasma was determined at 40 mg/kg after intravenous administration with saline(pH=11.4) as vehicle; format: ADME, organism-based; set-up: dose 40 mg/kg, route intravenous; conditions: mouse
How it was run: (§2)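 Male CD-1 mice (~25 g) received 40 mg/kg iv via the tail vein, dissolved at 10 mg/mL in saline pH 11.4 or 90% aqueous DMSO. Blood was taken at intervals after decapitation, and plasma was diluted 10-fold. Drug was quantified by C8 reverse-phase HPLC with UV at 275 nm. C0 and ke came from a log-linear fit of all points; t1/2 = ln2/ke and Vd = dose/C0.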

Mus musculus [4] = test: Plasma concentration at time-0 was measured in mice at 40 mg/kg after intravenous administration with saline(pH=11.4) as vehicle; format: ADME, organism-based; set-up: dose 40 mg/kg, route intravenous; conditions: in vivo, pH 11.4, 40 mg/kg, read-out: Co; how it was run: as §2
[5] = Volume of distribution in mice plasma was determined at 40 mg/kg after intravenous administration with saline(pH=11.4) as vehicle; format: ADME, organism-based; set-up: dose 40 mg/kg, route intravenous; conditions: mouse; how it was run: as §2
Thymidine kinase [6] = biological target: T1, Thymidine kinase (Human herpesvirus 2, UniProt Q6L709); test: Inhibition of HSV-2 thymidine kinase, 2 uM [3H]thymidine and ATP as phosphate donor; set-up: species or system Human alphaherpesvirus 2
T1 sequence (Q6L709 whole entry): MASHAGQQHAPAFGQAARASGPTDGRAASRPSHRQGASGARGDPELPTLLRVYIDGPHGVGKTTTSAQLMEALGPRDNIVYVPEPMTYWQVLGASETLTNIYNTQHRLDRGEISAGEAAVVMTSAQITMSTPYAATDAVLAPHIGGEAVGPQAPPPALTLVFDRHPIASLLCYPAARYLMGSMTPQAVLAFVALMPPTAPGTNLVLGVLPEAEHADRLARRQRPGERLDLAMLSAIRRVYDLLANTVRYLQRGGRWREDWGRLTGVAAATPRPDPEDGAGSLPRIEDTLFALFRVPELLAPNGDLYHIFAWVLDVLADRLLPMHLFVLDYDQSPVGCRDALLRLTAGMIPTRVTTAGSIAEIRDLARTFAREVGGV
How it was run: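 TK purified by affinity column from HSV2-infected HeLa cells. Activity measured by DE-81 filter binding as phosphorylation of limiting 2 µM [3H]TdR with ATP as phosphate donor. Inhibitors were diluted from DMSO stocks, with matching DMSO in controls.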

Thymidine kinase [7] = biological target: T2, Thymidine kinase (Human alphaherpesvirus 1, UniProt Q9QNF7); test: Inhibition of HSV-1 thymidine kinase, 1 uM [3H]thymidine and ATP as phosphate donor
T2 sequence (Q9QNF7 whole entry): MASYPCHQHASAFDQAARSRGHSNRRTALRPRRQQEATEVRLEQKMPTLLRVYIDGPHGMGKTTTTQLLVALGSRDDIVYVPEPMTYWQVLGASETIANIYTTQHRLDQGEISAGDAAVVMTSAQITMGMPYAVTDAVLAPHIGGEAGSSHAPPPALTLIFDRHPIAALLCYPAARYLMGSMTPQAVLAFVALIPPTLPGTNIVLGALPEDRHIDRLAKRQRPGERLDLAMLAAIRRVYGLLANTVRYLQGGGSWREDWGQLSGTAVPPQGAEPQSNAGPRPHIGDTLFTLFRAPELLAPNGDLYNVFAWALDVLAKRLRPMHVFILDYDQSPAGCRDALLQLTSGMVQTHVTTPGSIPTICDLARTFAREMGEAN

[8] = Volume of distribution in mice plasma was determined at 40 mg/kg after intravenous administration with 90% DMSO as vehicle; format: ADME, organism-based; set-up: dose 40 mg/kg, route intravenous; conditions: mouse; how it was run: as §2
[9] = Half life in mice plasma was determined at 40 mg/kg after intravenous administration with 90% DMSO as vehicle; format: ADME, organism-based; set-up: dose 40 mg/kg, route intravenous; conditions: mouse; how it was run: as §2
Mus musculus [10] = test: Plasma concentration at time-0 was measured in mice at 40 mg/kg after intravenous administration with 90% DMSO as vehicle; format: ADME, organism-based; set-up: dose 40 mg/kg, route intravenous; conditions: in vivo, read-out: Co; how it was run: as §2
Mus musculus [11] = test: Plasma concentration at time-0 was measured in mice at 100 mg/kg after intraperitoneal administration with 90% DMSO as vehicle; format: ADME, organism-based; set-up: dose 100 mg/kg, route intraperitoneal; conditions: in vivo, ip, read-out: Co; how it was run: as §1
Mus musculus [12] = test: Plasma concentration at time-0 was measured in mice at 100 mg/kg after intraperitoneal administration with 90% DMSO as vehicle; conditions: in vivo, ip, read-out: Co
[13] = Half life in mice plasma was determined at 100 mg/kg after intraperitoneal administration with 90% DMSO as vehicle; conditions: mouse, ip

Row | Structure (SMILES) | IC50 (Thymidine kinase [6]) | IC50 (Thymidine kinase [7]) | also measured
1 | O=C1N=C(Nc2ccccc2)N=C2C1N=CN2[C@H]1C[C@H](O)[C@@H](CO)O1 (stereo partly specified) |  |  | concentration (Mus musculus [1]): 11.7 µM; half-life [2]: 60 min; half-life [3]: 7.5 min; concentration (Mus musculus [4]): 174 µM; Vd [5]: 0.4 L/kg
2 | C=CCn1cnc2c(=O)[nH]c(Nc3ccccc3)nc21 | 180 nM |  | 
3 | O=C1N=C(Nc2cccc(C(F)(F)F)c2)N=C2C1N=CN2[C@H]1C[C@H](O)[C@@H](CO)O1 (stereo partly specified) | 2000 nM | 4000 nM | 
4 | O=c1[nH]c(Nc2ccccc2)nc2c1ncn2CC(O)CO (stereo unspecified) | 3500 nM | 1700 nM | 
5 | OCCn1cnc2c(O)nc(Nc3cccc(C(F)(F)F)c3)nc21 | 20400 nM | 4700 nM | 
6 | O=c1[nH]c(Nc2cccc(CC(F)(F)F)c2)nc2nc[nH]c12 | 1000 nM | 450 nM | 
7 | O=c1[nH]c(Nc2cccc(C(Cl)C(F)(F)Cl)c2)nc2nc[nH]c12 (stereo unspecified) | 470 nM | 650 nM | 
8 | O=c1[nH]c(Nc2cccc(C(Cl)=C(Cl)Cl)c2)nc2[nH]cnc12 | 70000 nM | 70000 nM | 
9 | O=c1[nH]c(Nc2cccc(C(F)F)c2)nc2nc[nH]c12 | 3900 nM | 2800 nM | 
10 | O=c1[nH]c(Nc2ccccc2)nc2c1ncn2CC(O)CSCCO (stereo unspecified) | 1600 nM | 1600 nM | 
11 | COCCn1cnc2c(=O)[nH]c(Nc3ccccc3)nc21 | 2700 nM | 610 nM | 
12 | O=c1[nH]c(Nc2cccc(OC(F)(F)F)c2)nc2nc[nH]c12 | 6300 nM | 2300 nM | 
13 | O=c1[nH]c(Nc2ccccc2)nc2c1ncn2CCCCO |  |  | Vd [8]: 2.7 L/kg; half-life [9]: 14 min; concentration (Mus musculus [10]): 49.5 µM; concentration (Mus musculus [11]): 30.5 µM
14 | O=c1[nH]c(Nc2ccccc2)nc2c1ncn2CCO |  |  | Vd [8]: 3.3 L/kg; half-life [9]: 15 min; concentration (Mus musculus [10]): 44.7 µM; concentration (Mus musculus [12]): 100 µM; half-life [13]: 21 min
15 | O=c1[nH]c(Nc2cccc(C(F)(F)F)c2)nc2nc[nH]c12 |  |  | concentration (Mus musculus [1]): 10.2 µM; half-life [3]: 25 min; concentration (Mus musculus [4]): 54.2 µM; Vd [5]: 3 L/kg
16 | O=C(O)Cn1cnc2c(=O)[nH]c(Nc3ccccc3)nc21 | 9800 nM | 12400 nM | 
